Measurements published in ChEMBL document CHEMBL1129786, “Ryanodine action at calcium release channels. 1. importance of hydroxyl substituents” (J Med Chem, 1996).

organism: Rattus norvegicus; test: Inhibition of rat ventricular muscle strip contractility.; format: functional; details: Muscle tissue
Outline: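 Rat right ventricular muscle strips were held in water-jacketed baths of Krebs-Henseleit solution at 30 °C, aerated with O2-CO2 (95:5), at 0.5 g resting tension. Contraction was evoked by electrical stimulation and recorded on a polygraph. IC50 was taken from inhibition of contraction, using three to five experiments.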

Q: How did the IC50 turn out when CC1CCC2(O)C3(C)CC4(O)OC2(C1O)C1(O)C3(O)C(OC(=O)c2ccc[nH]2)C(O)(C(C)C)C41C (centres undefined) was run?
A: The IC50 was 34 nM.

organism: Rattus norvegicus; test: Potency relative to ryanodine inhibiting rat ventricular muscle strip contractility.; format: functional, Muscle tissue; details: not given
Outline: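 Right ventricular muscle strips from rat suspended in Krebs-Henseleit solution at 30 °C, aerated O2-CO2 95:5; resting tension 0.5 g. Contraction evoked by electrical stimulation was recorded and its inhibition measured. IC50 values are expressed relative to ryanodine; three to five experiments.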

Q: With CC1CCC2(O)C3(C)CC4(O)OC2(C1O)C1(O)C3(O)C(OC(=O)c2ccc[nH]2)C(O)(C(C)C)C41C (centres undefined) as the molecule, how does the Potency read?
A: The Potency was 100.

Q: Which Potency does the source give for C=C1CCC23OB(CC)OC45C(OC(=O)c6ccc[nH]6)C(=C(C)C)C6(C)C(O)(CC24C)OC3(C1O)C65O (centres undefined) here?
A: Its Potency is 26.

Q: CC1CCC2(O)C3(OC4(O)CC2(C)C2(O)C(OC(=O)c5ccc[nH]5)C(O)(C(C)C)C4(C)C23)C1O (centres undefined) was tested. Which Potency did it give?
A: Its Potency is 64.

Q: With C=C1CCC23OB(C)OC45C(OC(=O)c6ccc[nH]6)C(O)(C(C)C)C6(C)C(O)(CC24C)OC3(C1O)C56O (centres undefined) as the molecule, how does the Potency read?
A: Its Potency is 100.

Q: How did the Potency turn out when CC1CCC2(O)C3(C)CC4(O)OC2(C1O)C1(O)C3(O)C(OC(=O)c2ccc[nH]2)C2(OC2(C)C)C41C (stereo in doubt; 26) was run?
A: The Potency was 3.4.

Q: How did the Potency turn out when CONC12C(OC(=O)c3ccc[nH]3)C(O)(C(C)C)C3(C)C1C14OC3(O)CC2(C)C1(O)CCC(C)C4O (centres undefined) was run?
A: Its Potency is <1.1.

Q: How did the Potency turn out when C=C1CCC2(O)C3(C)CC4(O)OC25C1OP(=O)(NC)OC51C3(O)C(OC(=O)c2ccc[nH]2)C(O)(C(C)C)C41C (centres undefined) was run?
A: The Potency was <3.5.

Q: Which Potency does the source give for CC1CCC2(O)C3(C)CC4(O)OC2(C1O)C1(O)C3(O)C(OC(=O)c2ccc[nH]2)C(O)(C(C)(C)O)C41C (centres undefined) here?
A: The Potency was 26.

Q: With C=C1CCC2(O)C3(C)CC4(O)OC2(C1O)C1(O)C3(O)C(OC(=O)c2cccn2C)C(O)(C(C)C)C41C (centres undefined) as the molecule, how does the Potency read?
A: The Potency was 100.

Q: For CC1CCC2(O)C3(OC4(O)CC2(C)C2(NO)C(OC(=O)c5ccc[nH]5)C(O)(C(C)C)C4(C)C23)C1O (centres undefined), which Potency is on record?
A: Its Potency is 4.9.

Q: Which Potency does the source give for CC1CCC2(O)C3(C)CC4(O)OC2(C1O)C1(O)C3(O)C(OC(=O)c2ccc[nH]2)C2(OC2(C)C)C41C (stereo in doubt; 25) here?
A: Its Potency is 24.

Q: With C=C1CCC23OB(O)OC45C(OC(=O)c6ccc[nH]6)C(O)(C(C)C)C6(C)C(O)(CC24C)OC3(C1O)C56O (centres undefined) as the molecule, how does the Potency read?
A: Its Potency is 28.

Q: For C=C1CCC23OB(c4ccsc4)OC45C(OC(=O)c6ccc[nH]6)C(O)(C(C)C)C6(C)C(O)(CC24C)OC3(C1O)C56O (centres undefined), which Potency is on record?
A: The Potency was 52.
